# Measured values taken from ChEMBL document CHEMBL1649392, “Synthesis of substituted 3-amino-N-phenyl-1H-indazole-1-carboxamides endowed with antiproliferative activity” (Eur J Med Chem, 2011).
# Assay: Cytotoxicity in HFF cells after 72 hrs by trypan blue exclusion assay
# Type: cell-based
# Conditions: human
# In short: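 Human normal fibroblasts, 2 × 10⁵ per well, seeded in RPMI 1640 with 10% fetal calf serum plus penicillin and streptomycin at 37 °C under CO₂. Compound added after 24 h. Living cells counted at 72 h by trypan blue exclusion, expressed as percent of control proliferation; GI50 derived.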
structure (smiles),measurement,value
CCCCOc1ccc(NC(=O)n2nc(N)c3cc(N)ccc32)cc1,GI50 at 72 h,32 µM
